# Laboratory results from ChEMBL document CHEMBL1141188, “Methyl substitution on the piperidine ring of N-[omega-(6-methoxynaphthalen-1-yl)alkyl] derivatives as a probe for selective binding and activity at the sigma(1) receptor” (J Med Chem, 2005).
# Experiments:
# [1] = molecular target: Sigma non-opioid intracellular receptor 1 (Cavia porcellus, UniProt Q60492); assay: Displacement of [3H](+)-pentazocine from sigma 1 receptor in guinea pig brain membranes; assay type: cell membranes, Membrane
# Sigma 2 receptor = assay: Displacement of [3H]DTG from sigma 2 receptor in rat liver membranes; assay type: cell membranes, Membrane
# [2] = molecular target: T1, 3-beta-hydroxysteroid-Delta(8),Delta(7)-isomerase (Cavia porcellus, UniProt Q60490); assay: Displacement of [3H](+/-)-emopamil from delta8-delta7 sterol isomerase (SI) site in guinea pig liver membranes; assay type: cell membranes, Membrane
# T1 sequence (Q60490 whole entry): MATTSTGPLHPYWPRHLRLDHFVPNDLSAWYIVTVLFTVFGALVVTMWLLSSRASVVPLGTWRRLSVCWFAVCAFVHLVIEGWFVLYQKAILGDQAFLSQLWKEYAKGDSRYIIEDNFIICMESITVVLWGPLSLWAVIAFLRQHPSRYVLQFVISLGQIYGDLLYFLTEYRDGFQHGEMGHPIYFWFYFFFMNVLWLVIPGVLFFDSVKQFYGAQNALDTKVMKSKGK
# Outline: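 Guinea pig liver membranes with (±)-[3H]emopamil; (±)-ifenprodil defined nonspecific binding. IC50 from six to nine concentrations, two or three duplicate experiments; Ki by nonlinear curve fitting.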
# [3] = molecular target: Sigma non-opioid intracellular receptor 1 (Cavia porcellus) (UniProt Q60492); assay: […] rat sigma 2 receptor over guinea pig sigma 1 receptor
# Cavia porcellus = species on record: Cavia porcellus; assay: Selectivity for guinea pig delta8-delta7 sterol isomerase (SI) site over guinea pig sigma 1 receptor
# [4] = molecular target: Sigma non-opioid intracellular receptor 1 (Rattus norvegicus) (UniProt Q9R0C9); assay: Percentage inhibition of rat C6 glioma cell proliferation mediated by sigma 1 receptor at 50 uM
# Sigma non-opioid intracellular receptor 1 (Rattus norvegicus), sequence (Q9R0C9 whole entry): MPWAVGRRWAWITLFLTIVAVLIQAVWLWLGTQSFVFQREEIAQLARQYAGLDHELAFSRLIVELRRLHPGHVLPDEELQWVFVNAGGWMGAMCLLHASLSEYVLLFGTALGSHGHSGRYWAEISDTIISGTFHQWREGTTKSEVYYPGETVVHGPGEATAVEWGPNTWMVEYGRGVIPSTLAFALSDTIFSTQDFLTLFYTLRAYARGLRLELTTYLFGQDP
# Sigma non-opioid intracellular receptor 1 (Cavia porcellus), sequence (Q60492 whole entry): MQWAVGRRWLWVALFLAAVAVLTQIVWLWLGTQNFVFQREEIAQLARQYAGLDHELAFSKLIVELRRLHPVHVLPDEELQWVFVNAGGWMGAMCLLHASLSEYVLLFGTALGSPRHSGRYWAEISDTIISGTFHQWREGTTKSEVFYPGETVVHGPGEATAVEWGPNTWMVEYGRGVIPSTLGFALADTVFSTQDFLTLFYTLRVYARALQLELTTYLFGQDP
# Sigma non-opioid intracellular receptor 1, sequence (Q60492 whole entry): as above
Structure (SMILES),Ki [1],Ki (Sigma 2 receptor),Ki [2],Ratio Ki [3],Ratio Ki (Cavia porcellus),inhibition [4]
COc1ccc2c(CCCN3CCCCC3(C)C)cccc2c1,1060 nM,94 nM,14.9 nM,0.09,0.014,–
COc1ccc2c(CCCN3CCC(C)(C)CC3)cccc2c1,1.47 nM,26.3 nM,9.04 nM,18,6.1,–
COc1ccc2c(CCCCN3CCCCC3(C)C)cccc2c1,22.2 nM,28.6 nM,11.7 nM,1.3,0.5,–
COc1ccc2c(c1)CCCC2CCCCN1CCC(C)CC1 (configuration not stated),0.42 nM,36.3 nM,5.55 nM,86,13,53%
COc1ccc2c(c1)CCCC2CCCCN1CCCCC1 (configuration not stated),1.01 nM,48.7 nM,3.57 nM,48,3.5,47%
COc1ccc2c(c1)CCCC2CCCN1CCCC(C)(C)C1 (configuration not stated),–,–,–,–,–,47%
COc1ccc2c(CCCCN3CCCC[C@H]3C)cccc2c1,1.43 nM,49.2 nM,6.44 nM,34,4.5,–
COc1ccc2c(CCCCN3CCC(C)(C)CC3)cccc2c1,2.25 nM,17.9 nM,1.82 nM,8,0.8,–
COc1ccc2c(c1)CCCC2CCCN1CCCCC1(C)C (configuration not stated),178 nM,115 nM,16.4 nM,0.6,0.1,–
Cc1ccccc1NC(=N)Nc1ccccc1C,–,–,–,–,–,20%
COc1ccc2c(CCCCN3CCCC(C)(C)C3)cccc2c1,0.36 nM,67.4 nM,1.89 nM,187,5.3,–
COc1ccc2c(CCCCN3CCC(C)CC3)cccc2c1,0.03 nM,17.9 nM,8.04 nM,597,268,–
COc1ccc2c(c1)CCCC2CCCN1CCC(C)(C)CC1 (configuration not stated),1.18 nM,31.4 nM,5.39 nM,27,3,–
COc1ccc2c(CCCN3CCCC[C@@H]3C)cccc2c1,7.05 nM,104 nM,46.5 nM,15,6.6,–
COc1ccc2c(c1)CCCC2CCCCN1CCCC(C)(C)C1 (configuration not stated),–,–,–,–,–,31%
COc1ccc2c(CCCCN3CCCCC3)cccc2c1,1.14 nM,151 nM,19.5 nM,132,17,–
COc1ccc2c(c1)CCCC2CCCN1CCC(C)CC1 (configuration not stated),1.78 nM,31.4 nM,5.34 nM,18,3,–

Structure (SMILES),Ki [1],Ki (Sigma 2 receptor),Ki [2],Ratio Ki [3],Ratio Ki (Cavia porcellus),inhibition [4]
CCCN(CCC)CCc1ccc(OC)c(OCCc2ccccc2)c1,–,212 nM,14.6 nM,–,–,–
COc1ccc2c(CCCN3CCC[C@@H](C)C3)cccc2c1,1.35 nM,60.2 nM,19.3 nM,45,14,–
COc1ccc2c(CCCN3CCCC(C)(C)C3)cccc2c1,0.35 nM,238 nM,8.71 nM,680,25,–
COc1ccc2c(CCCCN3CCCC[C@@H]3C)cccc2c1,0.5 nM,53.8 nM,7.2 nM,108,14,–
COc1ccc2c(CCCN3CCCCC3)cccc2c1,7.8 nM,175 nM,37.6 nM,22,4.8,–
COc1ccc2c(CCCN3CCC(C)CC3)cccc2c1,1.5 nM,38.9 nM,19.5 nM,26,13,–
CC(C(O)c1ccc(O)cc1)N1CCC(Cc2ccccc2)CC1 (racemic) [IFENPRODIL],–,–,4.7 nM,–,–,–
c1ccc(CCN2CCCCC2)cc1,–,–,–,–,–,5%
COc1ccc2c(CCCCN3CCC[C@@H](C)C3)cccc2c1,0.24 nM,64 nM,14.6 nM,266,61,–
COc1ccc2c(c1)CCCC2CCCN1CCCCC1 (configuration not stated),1.2 nM,26.2 nM,17.9 nM,22,15,–
COc1ccc2c(CCCN3CCC[C@H](C)C3)cccc2c1,3.32 nM,59.3 nM,3.41 nM,18,1,–
COc1ccc2c(CCCCN3CCC[C@H](C)C3)cccc2c1,0.66 nM,32.7 nM,2.81 nM,50,4.3,–
COc1ccc2c(c1)CCCC2CCCCN1CCC(C)(C)CC1 (configuration not stated),0.3 nM,17.5 nM,4.11 nM,58,14,–
COc1ccc2c(CCCN3CCCC[C@H]3C)cccc2c1,1.83 nM,86.2 nM,11.1 nM,47,6.1,–
COc1ccc2c(c1)CCCC2CCCCN1CCCCC1(C)C (configuration not stated),6.16 nM,29.5 nM,8.97 nM,4.8,1.4,–
O=C(Cc1ccc(Cl)c(Cl)c1)OCCN1CCCC1,–,–,–,–,–,25%
CC(C)=CCN1CC[C@]2(C)c3cc(O)ccc3C[C@H]1[C@H]2C [(+)-PENTAZOCINE],–,–,> 10000 nM,–,–,35%
